Legend:
[1] = biological target: T1, 5-hydroxytryptamine receptor 2C (Mus musculus) (UniProt P34968); assay: Percent of maximum stimulation of phosphatidylinositol turnover at cloned 5-hydroxytryptamine 2C receptor in A9 cells; type: functional, cell-based
T1 sequence (whole entry): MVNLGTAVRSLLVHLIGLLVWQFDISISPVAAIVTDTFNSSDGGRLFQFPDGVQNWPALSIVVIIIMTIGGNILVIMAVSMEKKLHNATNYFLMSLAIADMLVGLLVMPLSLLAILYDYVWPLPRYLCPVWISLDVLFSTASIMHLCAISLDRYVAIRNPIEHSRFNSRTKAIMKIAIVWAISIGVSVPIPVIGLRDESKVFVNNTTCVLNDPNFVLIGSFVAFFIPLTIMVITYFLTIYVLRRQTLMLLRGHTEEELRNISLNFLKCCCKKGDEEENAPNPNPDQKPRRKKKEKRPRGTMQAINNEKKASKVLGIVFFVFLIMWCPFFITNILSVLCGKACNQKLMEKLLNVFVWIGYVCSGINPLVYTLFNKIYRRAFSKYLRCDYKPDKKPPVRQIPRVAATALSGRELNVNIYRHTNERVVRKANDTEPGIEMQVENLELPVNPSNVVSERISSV
In short: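 A9 cells expressing cloned 5-HT2C receptor, labelled 18 h with 1 μCi/mL [3H]inositol in inositol-free DMEM with dialysed serum. Compounds given 60 min with 10 mM LiCl in Krebs bicarbonate buffer, then [3H]inositol monophosphate accumulation measured. Expressed as % of the 5-HT (10^-5 M) maximum minus control. Vmax by nonlinear regression. Triplicates in three experiments, mean ± SE.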

[2] = biological target: 5-hydroxytryptamine receptor 2A (Mus musculus) (UniProt P35363); assay: Percent of maximum stimulation of phosphatidylinositol turnover at cloned 5-hydroxytryptamine 2A receptor in 3T3 cells; type: functional, cell-based; settings: NIH3T3
Sequence of 5-hydroxytryptamine receptor 2A (Mus musculus) (P35363 whole entry): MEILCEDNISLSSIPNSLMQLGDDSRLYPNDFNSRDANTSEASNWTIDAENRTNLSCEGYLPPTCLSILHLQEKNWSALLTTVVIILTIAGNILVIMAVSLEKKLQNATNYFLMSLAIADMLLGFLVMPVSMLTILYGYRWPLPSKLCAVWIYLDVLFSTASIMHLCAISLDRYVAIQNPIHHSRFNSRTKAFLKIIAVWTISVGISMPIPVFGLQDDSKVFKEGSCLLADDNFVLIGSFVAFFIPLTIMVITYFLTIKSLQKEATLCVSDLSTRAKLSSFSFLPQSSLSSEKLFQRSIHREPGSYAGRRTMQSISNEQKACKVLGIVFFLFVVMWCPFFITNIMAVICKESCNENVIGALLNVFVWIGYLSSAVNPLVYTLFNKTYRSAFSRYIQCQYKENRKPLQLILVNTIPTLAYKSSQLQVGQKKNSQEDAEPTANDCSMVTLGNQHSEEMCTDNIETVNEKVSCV

SMILES: COc1cc(C(F)(F)F)c(OC)cc1CCN
- K aff [1]: 32 nM
- K aff [2]: 165 nM

SMILES: COc1cc(CC(C)N)c(OC)cc1I (stereo unspecified)
- K aff [1]: 43 nM
- K aff [2]: 119 nM

SMILES: COc1cc(C(F)(F)F)c(OC)cc1CC(C)N (stereo unspecified)
- K aff [1]: 43 nM
- K aff [2]: 86 nM

— ChEMBL document CHEMBL1127290, “1-(2,5-Dimethoxy-4-(trifluoromethyl)phenyl)-2-aminopropane: a potent serotonin 5-HT2A/2C agonist” (J Med Chem, 1994)
